In ChEMBL document CHEMBL1143829, “Lack of effect of DX-619, a novel des-fluoro(6)-quinolone, on glomerular filtration rate measured by serum clearance of cold iohexol” (Antimicrob Agents Chemother, 2007):

Legend:
Homo sapiens [1] = assay: Effect on glomerular filtration rate in human assessed as iohexol clearance rate in plasma per 1.73 m2 at 800 mg, iv after 4 days relative to baseline; assay type: functional
Procedure, shortened: (§1)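 GFR was measured as plasma clearance of iohexol. A single 20 ml bolus (300 mg/ml) was given on days 1, 4 and 11, timed to match 1 h after the end of the day-4 infusion. Blood was drawn at 120, 150, 180, 210, 240, 270 and 300 min and assayed by HPLC-UV. CL0 = dose × b/c1, with b and c1 from linear regression. Change from baseline used a noninferiority mixed-effects comparison with 95% CI.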

Homo sapiens [2] = assay: Effect on glomerular filtration rate in human assessed as iohexol clearance rate in plasma per 1.73 m2 at 800 mg, iv after 11 days relative to baseline; assay type: functional; procedure, shortened: as §1
Homo sapiens [3] = assay: Effect on renal function in human assessed as serum creatinine concentration at 800 mg, iv after 4 days relative to baseline; assay type: functional
Homo sapiens [4] = assay: Effect on renal function in human assessed as serum creatinine concentration at 800 mg, iv after 11 days relative to baseline; assay type: functional
Homo sapiens [5] = assay: Effect on renal function in human assessed as blood urea nitrogen concentration at 800 mg, iv after 4 days relative to baseline; assay type: functional
Homo sapiens [6] = assay: Effect on renal function in human assessed as blood urea nitrogen concentration at 800 mg, iv after 11 days relative to baseline; assay type: functional
Homo sapiens [7] = assay: Effect on renal function in human assessed as creatinine clearance in 24 hrs urine sample at 800 mg, iv after 4 days relative to baseline; assay type: functional
Procedure, shortened: (§2)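 Urine was collected over 24 h at baseline (−24 to 0 h), on day 4 (72–96 h) and on day 11 (240–264 h). CLCR = urinary creatinine amount / (SCr × 24 h) × (1.73/BSA), using SCr measured at the start of each collection.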

Homo sapiens [8] = assay: Effect on renal function in human assessed as creatinine clearance in 24 hrs urine sample at 800 mg, iv after 11 days relative to baseline; assay type: functional; procedure, shortened: as §2
[9] = Cmax […] in human after 1 day; assay type: ADME, organism-based; conditions: in vivo
Procedure, shortened: (§3)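 Plasma was sampled predose, at end of infusion, and 1, 3 and 9 h post-infusion on days 1 and 4, plus 24 h post-infusion on day 5. Drug was assayed by validated LC-MS/MS (0.02–10 µg/ml). Noncompartmental analysis; Cmax taken by observation without interpolation, with Tmax; day-4 values treated as steady state.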

[10] = Cmax at steady state in human after 4 days; assay type: ADME, organism-based; conditions: in vivo; procedure, shortened: as §3
[11] = Tmax in human plasma; assay type: ADME, organism-based; procedure, shortened: as §3
[12] = Protein binding in human plasma; assay type: ADME, organism-based; conditions: read-out: PPB (converted)
Procedure, shortened: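 Plasma ultrafiltrate and matching plasma were sampled on days 1 and 4, predose and 1 and 4 h after infusion start, and assayed by LC-MS/MS (ultrafiltrate range 0.01–5.0 µg/ml). Binding at each time point was calculated from free ultrafiltrate versus total plasma concentration.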

[13] = Renal clearance in human urine after 4 days; assay type: ADME, organism-based; conditions: read-out: CL_renal (converted)
Procedure, shortened: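 Steady-state AUC (AUCss,24) covered 25 h from the start of the day-4 infusion to 24 h after it (linear up/log down rule). CL = dose/AUCss,24. Urine from 0–24 h on day 4 was assayed by LC-MS/MS, and renal clearance = Xu(0–24)/AUCss,24.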

Homo sapiens [14] = assay: Effect on glomerular filtration rate in human assessed as creatinine clearance rate in plasma per 1.73 m2 at 800 mg, iv after 4 days relative to baseline; assay type: functional
Homo sapiens [15] = assay: Effect on glomerular filtration rate in human assessed as creatinine clearance rate in plasma per 1.73 m2 at 800 mg, iv after 11 days relative to baseline; assay type: functional
[16] = Clearance in human plasma after 4 days

In the case of `COc1c(N2CC[C@@H](C3(N)CC3)C2)ccc2c(=O)c(C(=O)O)cn([C@@H]3C[C@@H]3F)c12`, the Activity (Homo sapiens [1]) is reported as 1.12 mL/min, the Activity (Homo sapiens [2]) is reported as -2.44 mL/min and the Activity (Homo sapiens [3]) is reported as 0.3. It also gave an Activity (Homo sapiens [4]) of 0.09, an Activity (Homo sapiens [5]) of 0.69 and an Activity (Homo sapiens [6]) of -2.06. It also gave an Activity (Homo sapiens [7]) of -32.8, an Activity (Homo sapiens [8]) of -3.4 and a Cmax [9] of 8210 ng/mL. It also gave a Cmax [10] of 8850 ng/mL, a Tmax [11] of 1.25 h and a fraction unbound [12] of 0.35. For the same compound, the CL renal at 96 h [13] was 43.3 mL/min, the Activity (Homo sapiens [14]) was 95.52 mL/min and the Activity (Homo sapiens [15]) was 94.3 mL/min. The clearance [16] was 166 mL/min.
